Results on nine molecules are retold here after ChEMBL document CHEMBL1667749, “Design & synthesis of N'-[substituted] pyridine-4-carbohydrazides as potential anticonvulsant agents” (Eur J Med Chem, 2011).

Data set [1] concerns Mus musculus. The experiment in a line: Anticonvulsant activity in albino CF-1 mouse assessed as protection against 6 Hz psychomotor seizure at 100 mg/kg, ip after 4 hrs by minimal clonic seizure test. In kind it is functional, organism-based. Details: dose 100 mg/kg. In outline: (§1)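 Male CF-1 mice (18–25 g), i.p. 100 mg/kg in 0.5% methyl cellulose suspension; 6 Hz corneal stimulation, 32 mA for 3 s, four mice per time point. Protected if no minimal clonic phase with stereotyped automatistic behaviour.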

Data set [2] deals with Mus musculus. The data set is described as follows: Anticonvulsant activity in albino CF-1 mouse assessed as protection against 6 Hz psychomotor seizure at 100 mg/kg, ip after 2 hrs by minimal clonic seizure test. In kind it is functional. In outline: as §1
Data set [3] relates to Mus musculus. The data set is described as follows: Anticonvulsant activity in albino CF-1 mouse assessed as protection against 6 Hz psychomotor seizure at 100 mg/kg, ip after 1 hr by minimal clonic seizure test. In kind it is functional. In outline:
as §1

The subject of data set [4] is Mus musculus. The experiment in a line: Anticonvulsant activity in albino CF-1 mouse assessed as protection against 6 Hz psychomotor seizure at 100 mg/kg, ip after 0.5 hrs by minimal clonic seizure test. It counts as functional. The method, boiled down: as §1
The test system of data set [5] is Mus musculus. The data set is described as follows: Anticonvulsant activity in albino CF-1 mouse assessed as protection against 6 Hz psychomotor seizure at 100 mg/kg, ip after 0.25 hrs by minimal clonic seizure test. In kind it is functional. In outline: as §1
Data set [6] relates to Mus musculus. The data set is described as follows: Anticonvulsant activity in albino CF-1 mouse assessed as protection against maximal electroshock-induced seizures at 300 mg/kg, ip after 0.5 hrs. Details: dose 300 mg/kg. It counts as functional, organism-based. The method, boiled down:
(§2)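 Male CF-1 mice (18–25 g), i.p. in 0.5% methyl cellulose at 30, 100 and 300 mg/kg; MES: 60 Hz, 50 mA, 0.2 s through tetracaine-primed corneal electrodes; protection = abolished hind limb tonic extension. Value given as minimum dose active in half or more of mice.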
Background: The maximal electroshock test induces tonic seizures with an electrical stimulus.

Data set [7] deals with Mus musculus. The experiment in a line: Anticonvulsant activity in albino CF-1 mouse assessed as protection against maximal electroshock-induced seizures at 300 mg/kg, ip after 2 hrs. It counts as functional, organism-based. Also on record: dose 300 mg/kg. In outline: as §2
In data set [8] the test system is Mus musculus. The experiment in a line: Anticonvulsant activity in albino CF-1 mouse assessed as protection against maximal electroshock-induced seizures at 300 mg/kg, ip after 4 hrs. In kind it is functional, organism-based. Details: dose 300 mg/kg. In outline:
as §2

Data set [9] relates to Mus musculus. The data set is described as follows: Anticonvulsant activity in albino CF-1 mouse assessed as protection against subcutaneous metrazol-induced seizures at 300 mg/kg, ip after 0.5 hrs. In kind it is functional, organism-based. Also on record: dose 300 mg/kg. The method, boiled down: (§3)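 Male CF-1 mice, i.p. at 30, 100, 300 mg/kg in 0.5% methyl cellulose; metrazol dose convulsing 97% of animals injected s.c. in midline neck fold, mice isolated and watched 30 min; protected if no 3–5 s clonic spasm episode of limbs, jaws or vibrissae.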

The subject of data set [10] is Mus musculus. The experiment in a line: Anticonvulsant activity in albino CF-1 mouse assessed as protection against subcutaneous metrazol-induced seizures at 300 mg/kg, ip after 4 hrs. In kind it is functional, organism-based. Also on record: dose 300 mg/kg. The method, boiled down: as §3
In a further data set the test system is Rattus norvegicus. The data set is described as follows: Anticonvulsant activity in Sprague-Dawley rat assessed as protection against pilocarpine-induced status epilepticus at 600 mg/kg, ip. It counts as functional, organism-based. Also on record: dose 600 mg/kg. In outline: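 Male albino Sprague Dawley rats (150–180 g) dosed i.p., then challenged with pilocarpine; qualitative screen scored as protection or no protection, seizure severity graded on the Racine scale; N/F and deaths recorded, time taken post first Stage III seizure.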

Data set [11] has as its system Mus musculus. The experiment in a line: Anticonvulsant activity in ip dosed albino CF-1 mouse assessed as protection against 6 Hz psychomotor seizure after 1 hr by minimal clonic seizure test. In kind it is functional. The following applies: albino CF-1, ip. In outline:
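Quantitative 6 Hz test in male CF-1 mice dosed i.p.; 32 mA for 3 s via corneal electrodes at time of peak effect; ED50 with 95% confidence interval, slope and standard error reported.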

The subject of data set [12] is Mus musculus. The experiment in a line: Anticonvulsant activity in ip dosed albino CF-1 mouse assessed as dose required to protect against maximal electroshock-induced seizures after 4 hrs. In kind it is functional. In outline:
as §2

In data set [13] the test system is Mus musculus. The data set is described as follows: Neurotoxicity in albino CF-1 mouse assessed as motor impairment at 300 mg/kg, ip after 0.5 hrs by rotarod test. It counts as toxicity, organism-based. Also on record: dose 300 mg/kg, route intraperitoneal. The following applies: in vivo. In outline: (§4)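 Minimal motor impairment in male CF-1 mice by rotorod after i.p. dosing; toxic if animal falls off rotating rod 3 times within 1 min. Screen doses 30, 100, 300 mg/kg; quantitative TD50 (95% confidence interval) determined at time of peak effect.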
In general terms: Falling from the rotarod earlier than controls is read as motor impairment.

For data set [14], the system named is Mus musculus. The experiment in a line: Neurotoxicity in albino CF-1 mouse assessed as motor impairment at 300 mg/kg, ip after 4 hrs by rotarod test. It counts as toxicity, organism-based. The settings on record: in vivo. Details: dose 300 mg/kg, route intraperitoneal. The method, boiled down:
as §4

Data set [15] in a line: Neuroprotective activity in hippocampal slices assessed as protection against NMDA-induced cell death after 4 hrs. It counts as functional, tissue-based. The following applies: Hippocampus. In outline: (§5)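 Organotypic hippocampal slice cultures exposed to NMDA or kainic acid alone or with test compound; propidium iodide in all wells, cell death read as PI fluorescence intensity; qualitative primary screen.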

Data set [16] can be described thus: Neuroprotective activity in hippocampal slices assessed as protection against kainic acid-induced cell death after 4 hrs. In kind it is functional, tissue-based. The settings on record: Hippocampus. In outline:
as §5

Data set [17] can be described thus: Octanol-phosphate buffer partition coefficient, log P of the compound at 5 mg, after 24 hrs by UV spectroscopic analysis. In kind it is physicochemical. In outline: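 5 mg compound added to 10 mL octanol plus 10 mL phosphate buffer in stoppered tube, mechanically shaken 24 h at room temperature, then left in separating funnel 6 h to equilibrate.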

The source made the active and inactive calls. No cut-off for these calls is given here. Where only a bound is given, the exact number is not on record here.

As for `O=C1Nc2ccccc2/C1=N\NC(=O)c1ccncc1`, the outcome with Mus musculus [1], in the data set on Mus musculus [2], with Mus musculus [6], in the data set with Mus musculus [7], in the data set on Mus musculus [8] and in the data set with Mus musculus [9] was inactive. Also, the result in the data set on Mus musculus [10] and in the data set on Rattus norvegicus was inactive. Further, the outcome in the data set with Mus musculus [3] and in the data set on Mus musculus [5] was Active. Moreover, the Activity in the data set with Mus musculus [4] (route intraperitoneal) is recorded as 50%.
By ED50 is commonly meant the dose at which the effect has come halfway, by size or by number of responders. Usually logP stands for a log measure of how a compound divides between an organic and an aqueous phase. `Cc1ccc(Oc2ccc(/C=N\NC(=O)c3ccncc3)cc2)cc1`: the ED50 in the data set on Mus musculus [11] is over 200 mg/kg. Moreover, the result (in the data set with Mus musculus [1]; in the data set with Mus musculus [6]; in the data set on Mus musculus [7]; in the data set with Mus musculus [9]; with Mus musculus [10]; in data set [15]) was inactive. Also, the outcome in [16] was inactive. The Activity is 50% with Mus musculus [2] (route intraperitoneal); 75% in the data set on Mus musculus [3] (route intraperitoneal); 300 mg/kg in the data set with Mus musculus [12]; “Non-toxic” with Mus musculus [13]; “Non-toxic” with Mus musculus [14]. Moreover, the outcome in the data set with Mus musculus [4] and in the data set with Mus musculus [5] was Active. For the same molecule, in [17], the logP at 24 h is 3.65.
Regarding `O=C(N/N=C\c1ccc(Oc2ccc(Br)cc2)cc1)c1ccncc1`, the outcome with Mus musculus [1], with Mus musculus [3], in the data set on Mus musculus [4], with Mus musculus [5], in the data set on Mus musculus [6] and in the data set with Mus musculus [7] was inactive. For the same molecule, the outcome in the data set with Mus musculus [8], in the data set with Mus musculus [9] and in the data set on Mus musculus [10] was inactive. The outcome in the data set with Mus musculus [2] was Active. Moreover, the Activity entry in the data set on Mus musculus [13] and with Mus musculus [14] was “Non-toxic” throughout. This molecule showed a logP at 24 h in [17] of 4.03.
Take `O=C(N/N=C\c1ccc(Oc2ccc3ccccc3c2)cc1)c1ccncc1`: the result in the data set with Mus musculus [6], in the data set on Mus musculus [7], in the data set on Mus musculus [8], with Mus musculus [9] and in the data set on Mus musculus [10] was inactive. Also, the Activity entry in the data set on Mus musculus [13] and in the data set on Mus musculus [14] was “Non-toxic” throughout. The molecule further yielded a logP at 24 h in data set [17] of 4.52.
On to `O=C(N/N=C\c1ccc(Oc2ccc([N+](=O)[O-])cc2)cc1)c1ccncc1`, for which the outcome in the data set with Mus musculus [6], in the data set on Mus musculus [7], with Mus musculus [8], in the data set with Mus musculus [9] and in the data set with Mus musculus [10] was inactive. For the same molecule, the Activity entry with Mus musculus [13] and with Mus musculus [14] was “Non-toxic” in each case. Besides, in data set [17], the logP at 24 h was 3.23.
`O=C(N/N=C\c1ccc(Oc2ccc3c(c2)OCO3)cc1)c1ccncc1`: the result in the data set on Mus musculus [6], in the data set with Mus musculus [7], in the data set with Mus musculus [8], in the data set with Mus musculus [9] and in the data set with Mus musculus [10] was inactive. Besides, the Activity result with Mus musculus [13] and in the data set with Mus musculus [14] was “Non-toxic” throughout. The logP at 24 h in data set [17] came to 3.2.
In the case of `O=C(N/N=C\c1ccc(Oc2ccccc2)cc1)c1ccncc1`, the outcome with Mus musculus [6], with Mus musculus [7], in the data set with Mus musculus [8], in the data set on Mus musculus [9] and in the data set on Mus musculus [10] was inactive. Further, the Activity entry in the data set on Mus musculus [13] and with Mus musculus [14] was “Non-toxic” in each case. Moreover, in data set [17], the logP at 24 h was 3.37.
In the case of `O=C(N/N=C\c1ccc(Oc2ccc(Cl)cc2)cc1)c1ccncc1`, the result with Mus musculus [6], in the data set with Mus musculus [7], with Mus musculus [8], with Mus musculus [9] and with Mus musculus [10] was inactive. Moreover, the Activity result in the data set with Mus musculus [13] was “Non-toxic”. In addition, the logP at 24 h in data set [17] amounted to 3.95.
As for `Cc1cc(Oc2ccc(/C=N\NC(=O)c3ccncc3)cc2)ccc1Cl`, the outcome in the data set on Mus musculus [1], with Mus musculus [2], in the data set with Mus musculus [3], with Mus musculus [4], with Mus musculus [6] and in the data set with Mus musculus [7] was inactive. Also, the result with Mus musculus [8], in the data set on Mus musculus [9] and in the data set with Mus musculus [10] was inactive. The result in the data set on Mus musculus [5] was Active. Moreover, the Activity entry in the data set with Mus musculus [13] and with Mus musculus [14] was “Non-toxic” throughout. This molecule also yielded a log partition coefficient (logP) at 24 h in data set [17] of 4.21.
